# Measured values published in ChEMBL document CHEMBL6177937, “Design, synthesis, and biological evaluation of novel thiazole derivatives as PI3K/mTOR dual inhibitors” (RSC Med Chem, 2024).
# pIC50: −log10 of the molar value.
# Key:
# [1] = tested on: SK-MEL-5; experiment: Growth inhibition of human SK-MEL-5 cells measured after 48 hrs by SRB assay; assay type: functional
# Outline: (§1)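 NCI 60-line SRB screen: cells seeded […], grown 24 h at 37°C, 5% CO2, then exposed 48 h to five concentrations (10-fold or ½-log dilutions from DMSO stock). Adherent cells fixed with cold TCA (final 10%), suspension cells with 80% TCA (final 16%); SRB stained, read at 515 nm. GI50 from time-zero, control and treated absorbances.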
# [2] = tested on: HOP-92; experiment: Growth inhibition of human HOP-92 cells measured after 48 hrs by SRB assay; assay type: functional
# Outline: (§2)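 NCI 60-line format with five concentrations (10-fold or ½-log serial dilutions) from DMSO stocks in medium with 50 μg/mL gentamicin. Cells preincubated 24 h, then exposed 48 h at 37°C, 5% CO2. Time-zero plates TCA-fixed. SRB absorbance read at 515 nm. GI50 taken from [(Ti−Tz)/(C−Tz)]×100 = 50. Out-of-range values are expressed as > or < the highest or lowest concentration tested.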
# [3] = tested on: MOLT-4; experiment: Growth inhibition of human MOLT-4 cells measured after 48 hrs by SRB assay; assay type: functional; outline: as §2
# [4] = tested on: KM12; experiment: Growth inhibition of human KM12 cells measured after 48 hrs by SRB assay; assay type: functional; outline: as §2
# [5] = tested on: NCI-H23; experiment: Growth inhibition of human NCI-H23 cells measured after 48 hrs by SRB assay; assay type: functional; outline: as §2
# [6] = tested on: K562; experiment: Growth inhibition of human K562 cells measured after 48 hrs by SRB assay; assay type: functional; outline: as §2
# [7] = tested on: HT-29; experiment: Growth inhibition of human HT-29 cells measured after 48 hrs by SRB assay; assay type: functional; outline: as §2
# [8] = tested on: A549; experiment: Growth inhibition of human A549 cells measured after 48 hrs by SRB assay; assay type: functional; outline: as §2
# [9] = tested on: UACC-257; experiment: Growth inhibition of human UACC-257 cells measured after 48 hrs by SRB assay; assay type: functional; details: for CC50: read-out: LC50 (the source's name); outline: as §1
# [10] = tested on: SK-MEL-2; experiment: Growth inhibition of human SK-MEL-2 cells measured after 48 hrs by SRB assay; assay type: functional; outline: as §1
# [11] = tested on: MDA-MB-468; experiment: Growth inhibition of human MDA-MB-468 cells measured after 48 hrs by SRB assay; assay type: functional; outline: as §2
# [12] = tested on: PC-3; experiment: Growth inhibition of human PC-3 cells measured after 48 hrs by SRB assay; assay type: functional; outline: as §1
# [13] = tested on: RPMI-8226; experiment: Growth inhibition of human RPMI-8226 cells measured after 48 hrs by SRB assay; assay type: functional; outline: as §1
# [14] = tested on: TK-10; experiment: Growth inhibition of human TK-10 cells measured after 48 hrs by SRB assay; assay type: functional; outline: as §1
# [15] = tested on: CCRF-CEM; experiment: Growth inhibition of human CCRF-CEM cells measured after 48 hrs by SRB assay; assay type: functional; outline: as §2
# [16] = tested on: SNB-19; experiment: Growth inhibition of human SNB-19 cells measured after 48 hrs by SRB assay; assay type: functional; outline: as §1
# [17] = tested on: Hs-578T; experiment: Growth inhibition of human Hs-578T cells measured after 48 hrs by SRB assay; assay type: functional; details: for CC50: read-out: LC50 (the source's name); outline: as §2
# [18] = tested on: MDA-MB-435; experiment: Growth inhibition of human MDA-MB-435 cells measured after 48 hrs by SRB assay; assay type: functional; outline: as §2
# [19] = tested on: HCC 2998; experiment: Growth inhibition of human HCC 2998 cells measured after 48 hrs by SRB assay; assay type: functional; outline: as §2
# [20] = tested on: MCF7; experiment: Growth inhibition of human MCF7 cells measured after 48 hrs by SRB assay; assay type: functional; outline: as §2
# [21] = tested on: Panel NCI-60 (60 carcinoma cell lines); experiment: Antiproliferative activity against human NCI-60 cells assessed as growth inhibition at 10 uM measured after 48 hrs by SRB assay relative to control; assay type: functional; details: read-out: GI
# Outline: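 NCI screen: cells seeded at […] per well and preincubated 24 h (37°C, 5% CO2). Compound stocks in DMSO, tested at a single 10 μM. Exposure 48 h. Adherent cells fixed with cold TCA (10% final), suspension cells with 16% TCA. SRB stain read at 515 nm. Percent growth inhibition reported against time-zero and untreated controls.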
# [22] = tested on: COLO 205; experiment: Growth inhibition of human COLO 205 cells measured after 48 hrs by SRB assay; assay type: functional; outline: as §2
# [23] = tested on: HL-60; experiment: Cytotoxicity against human HL-60 cells assessed as reduction in cell viability measured after 24 hrs by MTT assay; assay type: functional, cell-based; details: HL-60, 24 h
# Outline: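 MTT viability with 24 h incubation in 96-well plates. Five semi-log concentrations from 0.01 to 100 μM. Formazan absorbance read at 570 nm, with 690 nm background subtracted. Run in triplicate. IC50 obtained by sigmoidal dose-response fitting. Cells are leukemia HL-60(TB) and normal lymphocytes (PCS-800-017).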
# [24] = tested on: OVCAR-4; experiment: Growth inhibition of human OVCAR-4 cells measured after 48 hrs by SRB assay; assay type: functional; outline: as §2
# [25] = tested on: SW-620; experiment: Growth inhibition of human SW620 cells measured after 48 hrs by SRB assay; assay type: functional; outline: as §1
# [26] = tested on: ACHN; experiment: Growth inhibition of human ACHN cells measured after 48 hrs by SRB assay; assay type: functional; outline: as §2
# [27] = tested on: HL-60; experiment: Growth inhibition of human HL-60 cells measured after 48 hrs by SRB assay; assay type: functional; details: for CC50: read-out: LC50 (the source's name); outline: as §2
# [28] = tested on: NCI-H226; experiment: Growth inhibition of human NCI-H226 cells measured after 48 hrs by SRB assay; assay type: functional; outline: as §2
# [29] = tested on: A498; experiment: Growth inhibition of human A498 cells measured after 48 hrs by SRB assay; assay type: functional; outline: as §2
# [30] = tested on: OVCAR-8; experiment: Growth inhibition of human OVCAR-8 cells measured after 48 hrs by SRB assay; assay type: functional; outline: as §2
# [31] = tested on: OVCAR-5; experiment: Growth inhibition of human OVCAR-5 cells measured after 48 hrs by SRB assay; assay type: functional; details: for CC50: read-out: LC50 (the source's name); outline: as §2
# [32] = tested on: EKVX; experiment: Growth inhibition of human EKVX cells measured after 48 hrs by SRB assay; assay type: functional; outline: as §2
# [33] = tested on: CAKI-1; experiment: Growth inhibition of human CAKI-1 cells measured after 48 hrs by SRB assay; assay type: functional; outline: as §2
# [34] = tested on: HL-60; experiment: Induction of apoptosis in human HL-60 cells assessed as necrotic cells measured after 24 hrs by Annexin-V/propidium iodide staining based flow cytometry (reference value: 0.61%); assay type: functional
compound,measurement,setting,value
CCOc1cc(/C=N/Nc2nc(-c3cccc([N+](=O)[O-])c3)cs2)ccc1O,GI50,[1],2.73 µM
same,TGI,[1],9.14 µM
same,GI50,[2],3.2 µM
same,TGI,[2],30.9 µM
same,GI50,[3],1.74 µM
same,TGI,[3],5.94 µM
same,GI50,[4],1.94 µM
same,TGI,[4],3.63 µM
same,GI50,[5],1.99 µM
same,TGI,[5],5.14 µM
same,GI50,[6],3.05 µM
same,TGI,[6],34.3 µM
same,GI50,[7],33.7 µM
same,TGI,[7],> 100 µM
same,GI50,[8],3.45 µM
same,TGI,[8],14.1 µM
same,GI50,[9],1.71 µM
same,TGI,[9],3.23 µM
same,CC50,[9],6.08 µM
same,GI50,[10],2.48 µM
same,TGI,[10],6.75 µM
same,GI50,[11],2.17 µM
same,TGI,[11],4.61 µM
same,GI50,[12],2.54 µM
same,TGI,[12],11.4 µM
same,GI50,[13],3.03 µM
same,TGI,[13],> 100 µM
same,GI50,[14],4.42 µM
same,TGI,[14],16.1 µM
same,GI50,[15],2.03 µM
same,TGI,[15],29.6 µM
same,GI50,[16],3.35 µM
same,TGI,[16],20.8 µM
same,GI50,[17],3.38 µM
same,TGI,[17],39.2 µM
same,CC50,[17],> 100 µM
same,GI50,[18],2.7 µM
same,TGI,[18],9.14 µM
same,GI50,[19],3.43 µM
same,TGI,[19],19.8 µM
same,GI50,[20],2.86 µM
same,TGI,[20],10.9 µM
same,inhibition of growth at 10 µM,[21],112%
same,GI50,[22],16.4 µM
same,TGI,[22],38.7 µM
same,pIC50,[23],5.63
same,GI50,[24],2.41 µM
same,TGI,[24],8.05 µM
same,GI50,[25],3.53 µM
same,TGI,[25],11.6 µM
same,GI50,[26],3.22 µM
same,TGI,[26],11.6 µM
same,GI50,[27],2.32 µM
same,TGI,[27],7.84 µM
same,CC50,[27],> 100 µM
same,GI50,[28],2.36 µM
same,TGI,[28],6.22 µM
same,GI50,[29],20.2 µM
same,TGI,[29],44.8 µM
same,GI50,[30],2.84 µM
same,TGI,[30],9.63 µM
same,GI50,[31],3.79 µM
same,TGI,[31],16.2 µM
same,CC50,[31],51.3 µM
same,GI50,[32],3.17 µM
same,TGI,[32],16.4 µM
same,GI50,[33],2.18 µM
same,TGI,[33],6.88 µM
same,Activity,[34],4.93%
O=[N+]([O-])c1cc(/C=N/Nc2nc(-c3ccc(Cl)cc3)cs2)ccc1Cl,GI50,[1],10.3 µM
same,TGI,[1],24.5 µM
same,GI50,[2],2.59 µM
same,TGI,[2],10.8 µM
same,GI50,[3],3.43 µM
same,TGI,[3],24.1 µM
same,GI50,[4],1.88 µM
same,TGI,[4],3.58 µM
same,GI50,[5],12.5 µM
same,TGI,[5],40.9 µM
same,GI50,[6],5.86 µM
same,TGI,[6],66.4 µM
same,GI50,[7],3.6 µM
same,TGI,[7],15.4 µM
same,GI50,[8],78.4 µM
same,TGI,[8],> 100 µM
same,GI50,[9],7.52 µM
same,TGI,[9],22 µM
same,CC50,[9],51.6 µM
same,GI50,[10],24 µM
same,TGI,[10],81.5 µM
same,GI50,[11],1.54 µM
same,TGI,[11],3.01 µM
same,GI50,[12],1.91 µM
same,TGI,[12],4.46 µM
same,GI50,[13],2.31 µM
same,TGI,[13],6.29 µM
same,GI50,[14],28.1 µM
same,TGI,[14],84 µM
same,GI50,[15],3.62 µM
same,TGI,[15],52.9 µM
same,GI50,[16],10.5 µM
same,TGI,[16],24.2 µM
same,GI50,[17],2.36 µM
same,TGI,[17],6.14 µM
same,CC50,[17],> 100 µM
same,GI50,[18],23.2 µM
same,TGI,[18],98.3 µM
same,GI50,[19],1.87 µM
same,TGI,[19],3.55 µM
same,GI50,[20],1.79 µM
same,TGI,[20],3.81 µM
same,inhibition of growth at 10 µM,[21],66%
same,GI50,[22],15.4 µM
same,TGI,[22],29.7 µM
same,pIC50,[23],5.64
same,GI50,[24],8.25 µM
same,TGI,[24],35.9 µM
same,GI50,[25],18.3 µM
same,TGI,[25],43.1 µM
same,GI50,[26],15.1 µM
same,TGI,[26],28.4 µM
same,GI50,[27],2.29 µM
same,TGI,[27],7.43 µM
same,CC50,[27],> 100 µM
same,GI50,[28],4.21 µM
same,TGI,[28],32.6 µM
same,GI50,[29],14.8 µM
same,TGI,[29],39.6 µM
same,GI50,[30],14.9 µM
same,TGI,[30],54.1 µM
same,GI50,[31],23 µM
same,TGI,[31],78.2 µM
same,CC50,[31],> 100 µM
same,GI50,[32],10.3 µM
same,TGI,[32],22.9 µM
same,GI50,[33],14.6 µM
same,TGI,[33],32.1 µM
same,Activity,[34],3.64%
